# Reference: paper PMC3644855 (Nuclear medicine and biology, 2009)
# Values joined by “and” are separate entries in the source; they are usually repeats but may differ in a detail not shown here. Equal entries are not always repeated. Where two headings read alike, the source gives them in different places.
# How the values were obtained:
# [1] = assay type: in vivo; conditions: rat i.v., LC/MS
# Procedure, shortened: (§1)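 Male Sprague-Dawley rats (220–260 g, 3 per group), awake, got i.v. 0.5–1 mCi 18F-labelled test compound in 100 μL, carrying 1, 11 or 18 nmol unlabelled compound; killed at 5 or 30 min. Dissected brain regions and plasma, spiked with internal standard, homogenized at pH 12.5, extracted with hexane:ethyl acetate (4:1), dried and redissolved in 50% CH3CN. Analysed by UPLC-Q-TOF (positive ESI) against matrix calibration, triplicate. DUR = %ID/g × body weight/100.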
# 5-HT1A receptor = target: T1, 5-HT1A receptor (Rattus norvegicus, UniProt P19327); test: Brain tissue specific binding ratio [; assay type: in vivo
# T1 sequence (P19327 1-422): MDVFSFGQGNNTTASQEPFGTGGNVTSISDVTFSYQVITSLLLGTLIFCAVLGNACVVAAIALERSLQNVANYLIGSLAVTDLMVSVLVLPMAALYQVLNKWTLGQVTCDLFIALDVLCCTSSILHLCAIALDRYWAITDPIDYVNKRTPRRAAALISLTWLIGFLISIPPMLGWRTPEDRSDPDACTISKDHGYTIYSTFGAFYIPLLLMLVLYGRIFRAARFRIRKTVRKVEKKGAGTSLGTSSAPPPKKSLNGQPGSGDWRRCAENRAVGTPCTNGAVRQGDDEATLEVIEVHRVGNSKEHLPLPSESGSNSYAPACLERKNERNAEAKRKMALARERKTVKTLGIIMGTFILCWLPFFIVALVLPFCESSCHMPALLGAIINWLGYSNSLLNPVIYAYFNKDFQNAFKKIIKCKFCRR
# Procedure, shortened: as §1
# [2] = rat i.v., 1 nmol, 30 min, LC/MS
# [3] = rat i.v., 11 nmol, 30 min, LC/MS
# [4] = rat i.v., 18 nmol, 30 min, LC/MS
compound,measurement,setting,value
"COc1ccccc1N1CCN(CCN(C(=O)c2ccc(F)cc2)c2ncccn2)CC1 [FPWAY, 4-Fluoro-N-{2-[4-(2-methoxyphenyl)-1-piperazinyl]ethyl}-N-(2-pyrimidinyl)benzamide]",DUR Hippocampus,"[1]; 1 nmol, 5 min",4.28 %ID/g * body weight/100 and 4.28±0.35 %ID/g * body weight/100
same,DUR brain stem,"[1]; 1 nmol, 5 min",2.36±0.35 %ID/g * body weight/100
same,DUR caudate,"[1]; 1 nmol, 5 min",1.70±0.30 %ID/g * body weight/100
same,DUR cerebellum,"[1]; 1 nmol, 5 min",1.31±0.21 %ID/g * body weight/100
same,DUR cortex,"[1]; 1 nmol, 5 min",3.10±0.78 %ID/g * body weight/100
same,DUR plasma,"[1]; 1 nmol, 5 min",0.49±0.17 %ID/g * body weight/100
same,DUR thalamus,"[1]; 1 nmol, 5 min",2.39±0.45 %ID/g * body weight/100
same,DUR Hippocampus,"[1]; 1 nmol, 30 min",2.20 %ID/g * body weight/100 and 2.20±0.38 %ID/g * body weight/100
same,DUR brain stem,"[1]; 1 nmol, 30 min",0.98±0.05 %ID/g * body weight/100
same,DUR caudate,"[1]; 1 nmol, 30 min",0.60±0.04 %ID/g * body weight/100
same,DUR cerebellum,"[1]; 1 nmol, 30 min",0.32±0.08 %ID/g * body weight/100
same,DUR cortex,"[1]; 1 nmol, 30 min",1.06±0.25 %ID/g * body weight/100
same,DUR plasma,"[1]; 1 nmol, 30 min",0.21±0.07 %ID/g * body weight/100
same,DUR thalamus,"[1]; 1 nmol, 30 min",0.81±0.02 %ID/g * body weight/100
same,DUR Hippocampus,"[1]; 11 nmol, 30 min",0.79 %ID/g * body weight/100 and 0.79±0.08 %ID/g * body weight/100
same,DUR brain stem,"[1]; 11 nmol, 30 min",0.32±0.05 %ID/g * body weight/100
same,DUR caudate,"[1]; 11 nmol, 30 min",0.38±0.06 %ID/g * body weight/100
same,DUR cerebellum,"[1]; 11 nmol, 30 min",0.23±0.03 %ID/g * body weight/100
same,DUR cortex,"[1]; 11 nmol, 30 min",0.52±0.05 %ID/g * body weight/100
same,DUR plasma,"[1]; 11 nmol, 30 min",0.13±0.02 %ID/g * body weight/100
same,DUR thalamus,"[1]; 11 nmol, 30 min",0.41±0.08 %ID/g * body weight/100
same,hippocampus uptake (DUR),"[1]; 17 nmol, 30 min, hippocampus",0.53
same,DUR Hippocampus,"[1]; 18 nmol, 30 min",0.53±0.03 %ID/g * body weight/100
same,DUR brain stem,"[1]; 18 nmol, 30 min",0.30±0.05 %ID/g * body weight/100
same,DUR caudate,"[1]; 18 nmol, 30 min",0.25±0.08 %ID/g * body weight/100
same,DUR cerebellum,"[1]; 18 nmol, 30 min",0.16±0.02 %ID/g * body weight/100
same,DUR cortex,"[1]; 18 nmol, 30 min",0.41±0.18 %ID/g * body weight/100
same,DUR plasma,"[1]; 18 nmol, 30 min",0.33±0.11 %ID/g * body weight/100
same,DUR thalamus,"[1]; 18 nmol, 30 min",0.30±0.04 %ID/g * body weight/100
same,Specific binding ratio [(DURtissue/DURCb)−1] Hippocampus,"5-HT1A receptor; rat i.v., 1 nmol, 5 min, LC/MS",2.30 and 2.30±0.42
same,Specific binding ratio [(DURtissue/DURCb)−1] brain stem,"5-HT1A receptor; rat i.v., 1 nmol, 5 min, LC/MS",0.75±0.35
same,Specific binding ratio [(DURtissue/DURCb)−1] caudate,"5-HT1A receptor; rat i.v., 1 nmol, 5 min, LC/MS",0.30±0.13
same,Specific binding ratio [(DURtissue/DURCb)−1] cortex,"5-HT1A receptor; rat i.v., 1 nmol, 5 min, LC/MS",1.34±0.27
same,Specific binding ratio [(DURtissue/DURCb)−1] thalamus,"5-HT1A receptor; rat i.v., 1 nmol, 5 min, LC/MS",0.84±0.30
same,Specific binding ratio [(DURtissue/DURCb)−1] Hippocampus,5-HT1A receptor; [2],5.87 and 5.87±0.56
same,Specific binding ratio [(DURtissue/DURCb)−1] brain stem,5-HT1A receptor; [2],1.99±0.53
same,Specific binding ratio [(DURtissue/DURCb)−1] caudate,5-HT1A receptor; [2],0.95±0.06
same,Specific binding ratio [(DURtissue/DURCb)−1] cortex,5-HT1A receptor; [2],2.29±0.06
same,Specific binding ratio [(DURtissue/DURCb)−1] thalamus,5-HT1A receptor; [2],1.58±0.58
same,Specific binding ratio [(DURtissue/DURCb)−1] Hippocampus,5-HT1A receptor; [3],2.43 and 2.43±0.35
same,Specific binding ratio [(DURtissue/DURCb)−1] brain stem,5-HT1A receptor; [3],0.42±0.33
same,Specific binding ratio [(DURtissue/DURCb)−1] caudate,5-HT1A receptor; [3],0.65±0.31
same,Specific binding ratio [(DURtissue/DURCb)−1] cortex,5-HT1A receptor; [3],1.26±0.28
same,Specific binding ratio [(DURtissue/DURCb)−1] thalamus,5-HT1A receptor; [3],0.78±0.29
same,specific binding ratio hippocampus,"5-HT1A receptor; rat i.v., 17 nmol, 30 min, hippocampus, LC/MS",2.42
same,Specific binding ratio [(DURtissue/DURCb)−1] Hippocampus,5-HT1A receptor; [4],2.42±0.28
same,Specific binding ratio [(DURtissue/DURCb)−1] brain stem,5-HT1A receptor; [4],0.93±0.13
same,Specific binding ratio [(DURtissue/DURCb)−1] caudate,5-HT1A receptor; [4],0.67±0.31
same,Specific binding ratio [(DURtissue/DURCb)−1] cortex,5-HT1A receptor; [4],1.61±0.39
same,Specific binding ratio [(DURtissue/DURCb)−1] thalamus,5-HT1A receptor; [4],0.91±0.14
same,saturability of binding with increasing mass dose,"5-HT1A receptor; rat, 1, 11 and 18 nmol mass doses, hippocampus",demonstrates saturability of binding
